According to ChEMBL document CHEMBL3272224, “Synthesis and hypotensive activity of N-alkyl-N"-cyano-N'-pyridylguanidines” (J Med Chem, 1978):
Calls of active or inactive are those of the source. The rule behind the calls is not given here.

Key:
Rattus norvegicus [1] = experiment: Hypotensive activity in spontaneously hypertensive Wistar-Okamoto rat assessed as time required for persistence of hypotensive effect at 10 mg/kg, po; format: functional
How it was run: (§1)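 SHR (Wistar-Okamoto), five per dose, were given an oral dose in 0.5% carboxymethylcellulose. Indirect cuff pressure in restrained conscious rats was read before dosing and at 2, 4, 6, 8, 12 and 24 h. Duration (h) was scored while pressure remained 15 mmHg or more below the initial reading.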

Canis familiaris [2] = experiment: Hypotensive activity in conscious renal hypertensive dog assessed as time required for persistence of hypotensive effect at 2.5 mg/kg, po measured for 8 hrs; format: functional, Canis lupus familiaris
How it was run: (§2)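 Conscious renal hypertensive dogs received single oral doses in soft gelatin capsules, three per dose. Indirect standing blood pressure was read before dosing and hourly to 8 h. Duration (h) was the time the pressure stayed 15 mmHg or more below the initial value, which was taken as persistence of the hypotensive effect.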

Rattus norvegicus [3] = experiment: Hypotensive activity in spontaneously hypertensive Wistar-Okamoto rat assessed as time required for persistence of hypotensive effect at 5 mg/kg, po; format: functional; how it was run: as §1
Rattus norvegicus [4] = experiment: Hypotensive activity in spontaneously hypertensive Wistar-Okamoto rat assessed as maximum change in mean blood pressure at 5 mg/kg, po relative to control; format: functional
How it was run: (§3)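 Spontaneously hypertensive Wistar-Okamoto rats, five per dose, received compound orally, dissolved or suspended in 0.5% carboxymethylcellulose. Blood pressure was measured indirectly by tail cuff in restrained conscious rats before dosing and at 2, 4, 6, 8, 12 and 24 h. Maximum change was measured after a single administration and given as mean ± error.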

Canis familiaris [5] = experiment: Hypotensive activity in conscious renal hypertensive dog assessed as time required for persistence of hypotensive effect at 10 mg/kg, po measured for 8 hrs; format: functional, Canis lupus familiaris; how it was run: as §2
Rattus norvegicus [6] = experiment: Hypotensive activity in spontaneously hypertensive Wistar-Okamoto rat assessed as maximum change in mean blood pressure at 2.5 mg/kg, po relative to control; format: functional; how it was run: as §3
Canis familiaris [7] = experiment: Hypotensive activity in conscious renal hypertensive dog assessed as maximum change in mean blood pressure at 10 mg/kg, po measured for 8 hrs relative to control; format: functional, Canis lupus familiaris
How it was run: (§4)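 Renal hypertensive dogs, conscious, dosed orally in soft gelatin capsules, three dogs per dose. Mean blood pressure was taken indirectly with an Arteriosonde, standing animals in a semi-insonorized room, just before dosing and then hourly for 8 h. Maximum change was measured after a single administration and given as mean ± error.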

Rattus norvegicus [8] = experiment: Hypotensive activity in spontaneously hypertensive Wistar-Okamoto rat assessed as time required for persistence of hypotensive effect at 2.5 mg/kg, po; format: functional; how it was run: as §1
Canis familiaris [9] = experiment: Hypotensive activity in conscious renal hypertensive dog assessed as time required for persistence of hypotensive effect at 5 mg/kg, po measured for 8 hrs; format: functional, Canis lupus familiaris; how it was run: as §2
Canis familiaris [10] = experiment: Hypotensive activity in conscious renal hypertensive dog assessed as maximum change in mean blood pressure at 5 mg/kg, po measured for 8 hrs relative to control; format: functional, Canis lupus familiaris; how it was run: as §4
[11] = Toxicity in po dosed Sprague-Dawley rat assessed as mortality after 7 days; format: organism-based; settings: in vivo
Rattus norvegicus [12] = experiment: Hypotensive activity in spontaneously hypertensive Wistar-Okamoto rat assessed as maximum change in mean blood pressure at 10 mg/kg, po relative to control; format: functional; how it was run: as §3
Canis familiaris [13] = experiment: Hypotensive activity in conscious renal hypertensive dog assessed as maximum change in mean blood pressure at 2.5 mg/kg, po measured for 8 hrs relative to control; format: functional, Canis lupus familiaris; how it was run: as §4
Canis familiaris [14] = experiment: Hypotensive activity in conscious renal hypertensive dog assessed as time required for persistence of hypotensive effect at 0.25 mg/kg, po measured for 8 hrs; format: functional, Canis lupus familiaris; how it was run: as §2
Canis familiaris [15] = experiment: Hypotensive activity in conscious renal hypertensive dog assessed as maximum change in mean blood pressure at 0.25 mg/kg, po measured for 8 hrs relative to control; format: functional, Canis lupus familiaris; how it was run: as §4
Rattus norvegicus [16] = experiment: Toxicity in rat assessed as change in cardiac noradrenaline level at 1 mg/kg; format: organism-based, Heart; set-up: dose 1 mg/kg; settings: in vivo
How it was run: (§5)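 Rats were given single or repeated (5 days) administration, and cardiac noradrenaline levels were measured.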

Felis catus = species: Felis catus; experiment: Hypotensive activity in decerebrated cat; format: functional, organism-based
Rattus norvegicus [17] = experiment: Hypotensive activity in spontaneously hypertensive Wistar-Okamoto rat assessed as maximum change in mean blood pressure at 0.5 mg/kg, po relative to control; format: functional; how it was run: as §3
Canis familiaris [18] = experiment: Hypotensive activity in conscious renal hypertensive dog assessed as time required for persistence of hypotensive effect at 1 mg/kg, po measured for 8 hrs; format: functional, Canis lupus familiaris; how it was run: as §2
Canis familiaris [19] = experiment: Hypotensive activity in conscious renal hypertensive dog assessed as time required for persistence of hypotensive effect at 0.5 mg/kg, po measured for 8 hrs; format: functional, Canis lupus familiaris; how it was run: as §2
Rattus norvegicus [20] = experiment: Hypotensive activity in po dosed spontaneously hypertensive Wistar-Okamoto rat assessed as dose required to cause 30 mmHg fall of blood pressure administered for 5 days; format: functional; settings: 120 h, read-out: MED
Rattus norvegicus [21] = species: Rattus norvegicus; experiment: Toxicity in rat assessed as effect on contraction of nictitating membranes by preganglionic stimulation; format: organism-based, Nictitating membrane; settings: in vivo
Canis familiaris [22] = experiment: Hypotensive activity in conscious renal hypertensive dog assessed as maximum change in mean blood pressure at 1 mg/kg, po measured for 8 hrs relative to control; format: functional, Canis lupus familiaris; how it was run: as §4
Rattus norvegicus [23] = experiment: Hypotensive activity in spontaneously hypertensive Wistar-Okamoto rat assessed as time required for persistence of hypotensive effect at 1 mg/kg, po; format: functional; how it was run: as §1
Rattus norvegicus [24] = experiment: Hypotensive activity in spontaneously hypertensive Wistar-Okamoto rat assessed as time required for persistence of hypotensive effect at 0.5 mg/kg, po; format: functional; how it was run: as §1
Rattus norvegicus [25] = experiment: Toxicity in rat assessed as change in cardiac noradrenaline level at 1 mg/kg for 5 days; format: organism-based, Heart; set-up: dose 1 mg/kg; settings: in vivo, 120 h; how it was run: as §5
Rattus norvegicus [26] = experiment: Hypotensive activity in spontaneously hypertensive Wistar-Okamoto rat assessed as maximum change in mean blood pressure at 1 mg/kg, po relative to control; format: functional; how it was run: as §3
Canis familiaris [27] = experiment: Hypotensive activity in conscious renal hypertensive dog assessed as maximum change in mean blood pressure at 0.5 mg/kg, po measured for 8 hrs relative to control; format: functional, Canis lupus familiaris; how it was run: as §4
Rattus norvegicus [28] = experiment: Hypotensive activity in spontaneously hypertensive Wistar-Okamoto rat assessed as time required for persistence of hypotensive effect at 0.25 mg/kg, po; format: functional; how it was run: as §1
Rattus norvegicus [29] = experiment: Hypotensive activity in spontaneously hypertensive Wistar-Okamoto rat assessed as maximum change in mean blood pressure at 0.25 mg/kg, po relative to control; format: functional; how it was run: as §3
Rattus norvegicus [30] = experiment: Hypotensive activity in spontaneously hypertensive Wistar-Okamoto rat assessed as maximum change in mean blood pressure at 0.1 mg/kg, po relative to control; format: functional; how it was run: as §3
Rattus norvegicus [31] = experiment: Hypotensive activity in po dosed spontaneously hypertensive Wistar-Okamoto rat relative to hydralazine; format: functional
Rattus norvegicus [32] = experiment: Hypotensive activity in spontaneously hypertensive Wistar-Okamoto rat assessed as time required for persistence of hypotensive effect at 0.1 mg/kg, po; format: functional; how it was run: as §1
Canis familiaris [33] = experiment: Hypotensive activity in conscious renal hypertensive dog assessed as time required for persistence of hypotensive effect at 2 mg/kg, po measured for 8 hrs; format: functional, Canis lupus familiaris; how it was run: as §2
[34] = Toxicity in po dosed mouse assessed as mortality after 7 days; settings: in vivo
Canis familiaris [35] = experiment: Hypotensive activity in conscious renal hypertensive dog assessed as maximum change in mean blood pressure at 2 mg/kg, po measured for 8 hrs relative to control; format: functional, Canis lupus familiaris; how it was run: as §4
Rattus norvegicus [36] = experiment: Hypotensive activity in spontaneously hypertensive Wistar-Okamoto rat assessed as time required for persistence of hypotensive effect at 0.01 mg/kg, po; format: functional; how it was run: as §1
Rattus norvegicus [37] = experiment: Toxicity in rat assessed as change in cardiac noradrenaline level at 0.1 mg/kg for 5 days; format: organism-based, Heart; set-up: dose 0.1 mg/kg; settings: in vivo, 120 h; how it was run: as §5
Canis familiaris [38] = experiment: Hypotensive activity in conscious renal hypertensive dog assessed as maximum change in mean blood pressure at 0.1 mg/kg, po measured for 8 hrs relative to control; format: functional, Canis lupus familiaris; how it was run: as §4
Canis familiaris [39] = experiment: Hypotensive activity in conscious renal hypertensive dog assessed as time required for persistence of hypotensive effect at 0.05 mg/kg, po measured for 8 hrs; format: functional, Canis lupus familiaris; how it was run: as §2
Rattus norvegicus [40] = experiment: Hypotensive activity in spontaneously hypertensive Wistar-Okamoto rat assessed as maximum change in mean blood pressure at 0.01 mg/kg, po relative to control; format: functional; how it was run: as §3
Canis familiaris [41] = experiment: Hypotensive activity in conscious renal hypertensive dog assessed as maximum change in mean blood pressure at 0.05 mg/kg, po measured for 8 hrs relative to control; format: functional, Canis lupus familiaris; how it was run: as §4
Canis familiaris [42] = experiment: Hypotensive activity in conscious renal hypertensive dog assessed as time required for persistence of hypotensive effect at 0.1 mg/kg, po measured for 8 hrs; format: functional, Canis lupus familiaris; how it was run: as §2
Rattus norvegicus [43] = experiment: Hypotensive activity in spontaneously hypertensive Wistar-Okamoto rat assessed as maximum change in mean blood pressure at 0.05 mg/kg, po relative to control; format: functional; how it was run: as §3
Rattus norvegicus [44] = experiment: Toxicity in rat assessed as change in cardiac noradrenaline level at 0.1 mg/kg; format: organism-based, Heart; set-up: dose 0.1 mg/kg; settings: in vivo; how it was run: as §5
Rattus norvegicus [45] = experiment: Hypotensive activity in po dosed spontaneously hypertensive Wistar-Okamoto rat relative to guancydine; format: functional
Rattus norvegicus [46] = experiment: Hypotensive activity in spontaneously hypertensive Wistar-Okamoto rat assessed as time required for persistence of hypotensive effect at 0.05 mg/kg, po; format: functional; how it was run: as §1

SMILES	Activity (Rattus norvegicus [6]) [mmHg]	Time (Rattus norvegicus [8]) [h]	LD50 at 168 h [11] [mg/kg]	Time (Canis familiaris [14]) [h]	Activity (Canis familiaris [15]) [mmHg]	Activity (Felis catus)	Activity (Rattus norvegicus [17]) [mmHg]	Time (Canis familiaris [19]) [h]	minimal effective dose (Rattus norvegicus [20]) [mg/kg]	Activity (Rattus norvegicus [21])	Time (Rattus norvegicus [24]) [h]	Activity (Canis familiaris [27]) [mmHg]	Activity (Rattus norvegicus [30]) [mmHg]	Time (Rattus norvegicus [32]) [h]	LD50 at 168 h [34] [mg/kg]	also measured
CCC(C)(C)/N=C(/S)Nc1cccnc1	-35	2	460													Time (Rattus norvegicus [1]): >4 h; Time (Canis familiaris [2]): 2 h; Time (Rattus norvegicus [3]): 2 h; Activity (Rattus norvegicus [4]): -47 mmHg; Time (Canis familiaris [5]): 4 h; Activity (Canis familiaris [7]): -43 mmHg; Time (Canis familiaris [9]): 2 h; Activity (Canis familiaris [10]): -28 mmHg; Activity (Rattus norvegicus [12]): -69 mmHg; Activity (Canis familiaris [13]): -14 mmHg
CC(N/C(=N\C#N)Nc1ccncc1)C(C)(C)C (stereo unspecified) [PINACIDIL ANHYDROUS]	-79	>12		4	-26	Active	-34	6	0.5	Non-toxic	8	-43				Activity (Rattus norvegicus [16]): Non-toxic; Time (Canis familiaris [18]): >8 h; Activity (Canis familiaris [22]): -67 mmHg; Time (Rattus norvegicus [23]): >12 h; Activity (Rattus norvegicus [25]): Non-toxic; Activity (Rattus norvegicus [26]): -68 mmHg
CC(=O)N(/C(=N\C#N)Nc1cccnc1)C(C)(C)C.O			615			Active	-86	2	0.1	Non-toxic	>8	-22	-30	4	> 1000	Time (Rattus norvegicus [28]): 4 h; Activity (Rattus norvegicus [29]): -64 mmHg; fold change (FC) (Rattus norvegicus [31]): 2; Time (Canis familiaris [33]): 8 h; Activity (Canis familiaris [35]): -75 mmHg
CC(C)(C)/N=C(/NC#N)Nc1cccnc1			278	6	-62	Active			0.1	Non-toxic			-72	>8	> 1000	Time (Rattus norvegicus [36]): 4 h; Activity (Rattus norvegicus [37]): Non-toxic; Activity (Canis familiaris [38]): -45 mmHg; Time (Canis familiaris [39]): 2 h; Activity (Rattus norvegicus [40]): -26 mmHg; Activity (Canis familiaris [41]): -25 mmHg; Time (Canis familiaris [42]): 4 h; Activity (Rattus norvegicus [43]): -37 mmHg; Activity (Rattus norvegicus [44]): Non-toxic; fold change (FC) (Rattus norvegicus [45]): 100; Time (Rattus norvegicus [46]): 6 h
